The source of these data is ChEMBL document CHEMBL1138528, “Discovery of tetrasubstituted imidazolines as potent and selective neuropeptide Y Y5 receptor antagonists: reduced human ether-a-go-go related gene potassium channel binding affinity and potent antiobesity effect” (J Med Chem, 2009).

The term Ki denotes a dissociation constant, usually derived from enzyme kinetics or from competition with a known ligand. The term logD denotes the decadic logarithm of the distribution of all forms, ionised or not, between an organic phase and buffer at a given pH. The Kp is the ratio of the level in a tissue or fluid to that in plasma or blood. Usually IC50 stands for the point on the concentration scale where inhibition reaches its midpoint. The low end stands for inhibition by little substance, the high end for a need for much substance.

The target of data set [1] is T1, Neuropeptide Y receptor type 5 (Homo sapiens, UniProt Q15761).
T1 sequence (Q15761 whole entry): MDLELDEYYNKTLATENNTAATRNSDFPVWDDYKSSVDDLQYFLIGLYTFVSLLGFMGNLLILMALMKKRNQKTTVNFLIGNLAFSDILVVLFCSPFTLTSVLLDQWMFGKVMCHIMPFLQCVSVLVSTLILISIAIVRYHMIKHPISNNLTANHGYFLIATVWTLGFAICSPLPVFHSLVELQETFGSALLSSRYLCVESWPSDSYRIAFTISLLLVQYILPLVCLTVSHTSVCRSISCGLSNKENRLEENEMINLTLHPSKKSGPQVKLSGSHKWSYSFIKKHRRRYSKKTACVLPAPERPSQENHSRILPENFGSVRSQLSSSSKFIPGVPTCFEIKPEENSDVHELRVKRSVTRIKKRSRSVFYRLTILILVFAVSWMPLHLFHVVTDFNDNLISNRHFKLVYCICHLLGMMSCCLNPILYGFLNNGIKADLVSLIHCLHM
Kind of data set: Displacement of [125I]PYY from human recombinant neuropeptide Y5 receptor expressed in mouse LMtk- cells. It is filed as cell-based.

A short description of data set [2]: Octanol-water distribution coefficient, log D at pH 7.4. It is filed as physicochemical.
Data set [3] is described as follows: Metabolic stability in rat hepatocytes assessed as hepatic clearance by serum incubation method. The data set is classed as ADME, cell-based, Liver, Hepatocyte.
The nature of data set [4]: Plasma concentration in Sprague-Dawley rat at 10 mg/kg, po after 2 hrs. More on the design: dose 10 mg/kg, route oral. It is filed as ADME, organism-based. An outline of the steps:
(§1)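 Male SD rats (7-10 weeks, 200-400 g) dosed orally at 10 mg/kg in 0.5% methylcellulose; at 2 h aortic blood taken under isoflurane. Plasma, brain homogenate (sonicated in water) and CSF deproteinized with 3-fold ethanol plus internal standard, -20 °C 20 min, centrifuged; LC/MS/MS with relative calibration curve. Mean, n = 2-3.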

For data set [5], the system named is Brain. Kind of data set: Drug level in Sprague-Dawley rat brain at 10 mg/kg, po after 2 hrs. The data set is classed as ADME, organism-based. To be noted: in vivo. More on the design: dose 10 mg/kg, route oral. An outline of the steps:
as §1

The nature of data set [6]: Drug level in Sprague-Dawley rat cerebrospinal fluid at 10 mg/kg, po after 2 hrs. It is filed as ADME, organism-based. More on the design: dose 10 mg/kg, route oral. Particulars: Sprague-Dawley, cerebrospinal fluid, read-out: Drug uptake. Summed up: as §1
Data set [7] is described as follows: Ratio of drug level from brain to plasma in Sprague-Dawley rat at 10 mg/kg, po after 2 hrs. The data set is classed as ADME, organism-based. More on the design: dose 10 mg/kg, route oral. An outline of the steps:
as §1

Data set [8] can be described thus: Ratio of drug level from cerebrospinal fluid to brain in Sprague-Dawley rat at 10 mg/kg, po after 2 hrs. The data set is classed as ADME, organism-based, CSF/Brain. The arrangement: dose 10 mg/kg, route oral. To be noted: in vivo.
Data set [9] concerns the target Voltage-gated inwardly rectifying potassium channel KCNH2 (Homo sapiens, UniProt Q12809).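 Further: radioligand displacement binding to human ERG expressed in HEK293 cells, using a [35S]-labelled spiro-benzopyran-piperidine methanesulfonamide as the displaced ligand.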

Chain of Voltage-gated inwardly rectifying potassium channel KCNH2 (Q12809 whole entry): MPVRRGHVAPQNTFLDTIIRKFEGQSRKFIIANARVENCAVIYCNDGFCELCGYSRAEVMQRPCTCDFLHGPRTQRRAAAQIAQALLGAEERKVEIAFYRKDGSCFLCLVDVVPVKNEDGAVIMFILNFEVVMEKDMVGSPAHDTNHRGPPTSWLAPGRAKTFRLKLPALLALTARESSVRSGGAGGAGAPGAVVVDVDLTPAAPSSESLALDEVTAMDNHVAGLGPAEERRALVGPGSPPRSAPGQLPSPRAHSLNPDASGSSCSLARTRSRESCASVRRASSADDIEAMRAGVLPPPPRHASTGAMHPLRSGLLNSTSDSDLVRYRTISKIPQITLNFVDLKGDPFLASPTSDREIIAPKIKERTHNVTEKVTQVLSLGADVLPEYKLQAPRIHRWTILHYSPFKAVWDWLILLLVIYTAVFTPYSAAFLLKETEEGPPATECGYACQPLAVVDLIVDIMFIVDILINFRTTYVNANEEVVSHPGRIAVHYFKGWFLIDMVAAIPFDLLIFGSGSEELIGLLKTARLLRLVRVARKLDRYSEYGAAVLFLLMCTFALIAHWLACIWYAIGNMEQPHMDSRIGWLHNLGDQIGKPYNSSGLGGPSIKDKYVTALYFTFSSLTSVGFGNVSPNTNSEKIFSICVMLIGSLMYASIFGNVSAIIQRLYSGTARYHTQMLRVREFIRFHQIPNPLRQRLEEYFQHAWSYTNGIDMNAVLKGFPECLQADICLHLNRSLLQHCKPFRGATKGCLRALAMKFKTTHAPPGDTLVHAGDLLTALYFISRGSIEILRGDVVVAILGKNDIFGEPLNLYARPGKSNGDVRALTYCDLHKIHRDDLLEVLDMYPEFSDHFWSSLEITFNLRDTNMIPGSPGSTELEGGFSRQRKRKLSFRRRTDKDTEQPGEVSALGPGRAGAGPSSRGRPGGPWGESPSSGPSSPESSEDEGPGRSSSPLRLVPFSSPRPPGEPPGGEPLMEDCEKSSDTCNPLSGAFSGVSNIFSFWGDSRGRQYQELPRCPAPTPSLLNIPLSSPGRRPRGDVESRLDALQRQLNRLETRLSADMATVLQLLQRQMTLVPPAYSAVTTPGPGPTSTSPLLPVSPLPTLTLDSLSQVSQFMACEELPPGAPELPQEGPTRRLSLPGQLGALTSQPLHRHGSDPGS

Consider `C[C@H]1NC(c2cc(C#N)ccn2)=NC1(c1ccc(F)cc1)c1ccc(F)cc1`, for which, in data set [1], the Ki is 300 nM.

For `C[C@@H]1NC(c2cncc(C#N)c2)=N[C@@]1(c1ccc(F)cc1)c1ccc(F)nc1`, the inhibitory constant (Ki) in data set [1] was determined as 3.2 nM. In data set [2], this compound registered a logD of 2.9. Besides, the CLhep predicted in data set [3] was 12 mL/min/kg. Besides, the concentration at 2 h in data set [4] stood at 4400 nM; in data set [6] it was 460 nM. Further, the Drug uptake in [5] is given as 5.3 nmol/g. Further, the Kp at 2 h in data set [7] came out at 1.2. Besides, the Ratio in [8] turned out to be 0.087. Besides, the IC50 in data set [9] was above 10000 nM.

In the case of `CC[C@@H]1NC(c2cc(C#N)ccn2)=NC1(c1ccc(F)cc1)c1ccc(F)cc1`, the Ki in [1] was 2.6 nM. For the same compound, inhibition in data set [9] was half-maximal at 490 nM (IC50).

In the case of `C[C@@H]1NC(c2cc(C(N)=O)ccn2)=N[C@@]1(c1ccc(F)cc1)c1ccc(F)nc1`, in data set [1], the Ki was 5.1 nM. The same compound registered a pH-dependent lipophilicity (logD) in data set [2] of 2.4. Besides, the CLhep predicted in data set [3] is 7 mL/min/kg.

Take `C[C@@H]1NC(c2cc(C#N)ccn2)=NC1(c1ccc(F)nc1)c1ccc(F)nc1`: the Ki in [1] came to 3.1 nM. In addition, the logD in data set [2] came to 2.2. For the same compound, in [3], the CLhep predicted was 52 mL/min/kg. In [9], this compound registered a half-maximal inhibitory concentration (IC50) above 10000 nM.

For the compound `C[C@@H]1NC(c2cc(Cl)ccn2)=N[C@@]1(c1ccc(F)cc1)c1ccc(F)nc1`, the Ki in data set [1] was 1.8 nM. This compound also yielded a pH-dependent lipophilicity (logD) in [2] of 3.8. Besides, the CLhep predicted in data set [3] was 58 mL/min/kg.

Consider `C[C@@H]1NC(c2cnccn2)=NC1(c1ccc(F)cc1)c1ccc(F)cc1`, for which the Ki in data set [1] was found to be 1.9 nM. In data set [2], this compound had a logD of 3.7. In addition, in data set [3], the CLhep predicted was 57 mL/min/kg. In addition, the 50% inhibitory concentration (IC50) in data set [9] was above 10000 nM.

As to `CCC[C@@H]1NC(c2cc(C#N)ccn2)=NC1(c1ccc(F)cc1)c1ccc(F)cc1`, in [1], the Ki is 8.6 nM. This compound registered an IC50 in data set [9] of 490 nM.

On to `N#Cc1cccc(C2=NC(c3ccc(F)cc3)(c3ccc(F)cc3)CN2)c1`, for which the Drug uptake in [5] turned out to be 8.1 nmol/g. The Ratio in data set [8] came to 0.003.

As to `COc1ccnc(C2=N[C@@](c3ccc(F)cc3)(c3ccc(F)nc3)[C@H](C)N2)c1`, in data set [1], the Ki was determined as 2.5 nM. Moreover, the logD in data set [2] stood at 3.6. In addition, in data set [3], the CLhep predicted is 58 mL/min/kg.

As to `C[C@@H]1NC(c2cc(C#N)ccn2)=N[C@@]1(c1ccc(F)cc1)c1ccc(=O)[nH]c1`, in data set [1], the Ki worked out at 145 nM.

As to `C[C@@H]1NC(c2nccs2)=N[C@@]1(c1ccc(F)cc1)c1ccc(F)nc1`, the Ki in [1] amounted to 4.1 nM. This compound registered a logD in [2] of 3. The IC50 in data set [9] was above 10000 nM.

Consider `C[C@@H]1NC(c2cccc(C#N)c2)=N[C@@]1(c1ccc(F)cc1)c1ccc(F)nc1`, for which the inhibition constant Ki in data set [1] was 0.8 nM. The compound also registered a log distribution coefficient (logD) in data set [2] of 3.6. Also, the CLhep predicted in data set [3] was 9 mL/min/kg. Besides, the concentration at 2 h amounted to 2600 nM in [4] and 130 nM in data set [6]. This compound gave a Drug uptake in data set [5] of 6.1 nmol/g. Besides, in data set [7], the concentration ratio (Kp) at 2 h amounted to 2.3.

As to `Fc1ccc(C2(c3ccc(F)cc3)CNC(c3cnccn3)=N2)cc1`, the Ki in [1] was 4.3 nM. This compound also yielded a pH-dependent lipophilicity (logD) in data set [2] of 3.5. For the same compound, the CLhep predicted in data set [3] is 51 mL/min/kg. Further, in [5], the Drug uptake is reported as 5.9 nmol/g. In [8], the Ratio was 0.011. In [9], this compound yielded an IC50 of 3400 nM.

As for `C[C@@H]1NC(c2cnccn2)=N[C@@]1(c1ccc(F)cc1)c1ccc(F)nc1`, the Ki in data set [1] turned out to be 2.2 nM. The logD in data set [2] amounted to 2.5. In addition, the CLhep predicted in [3] was 42 mL/min/kg.

As for `C[C@@H]1NC(c2ccnc(C#N)c2)=N[C@@]1(c1ccc(F)cc1)c1ccc(F)nc1`, in data set [1], the Ki turned out to be 1 nM. This compound returned a logD in data set [2] of 3.2. Further, in data set [3], the CLhep predicted was 13 mL/min/kg. Besides, the concentration at 2 h in data set [4] is 3700 nM; in [6], 220 nM. This compound also returned a Drug uptake in [5] of 3.2 nmol/g. In addition, the Kp at 2 h in [7] is 0.9. Besides, the Ratio in data set [8] is recorded as 0.069. The same compound had a half-inhibitory concentration (IC50) in data set [9] above 10000 nM.

On to `C[C@@H]1NC(c2cccc(=O)[nH]2)=N[C@@]1(c1ccc(F)cc1)c1ccc(F)nc1`, for which the logD in [2] was found to be 2.4. In addition, the concentration at 2 h is 3700 nM in [4] and 50 nM in data set [6]. In [5], the Drug uptake was 0.36 nmol/g. For the same compound, the partition ratio (Kp) at 2 h in data set [7] is 0.1.

On to `C[C@@H]1NC(c2cccc(C#N)n2)=N[C@@]1(c1ccc(F)cc1)c1ccc(F)nc1`, for which the Ki in data set [1] came to 5.9 nM. The same compound registered a logD in [2] of 3.3. Moreover, in [3], the CLhep predicted is 13 mL/min/kg. Further, the IC50 in data set [9] was determined as 6930 nM.

Regarding `N#Cc1ccnc(C2=NC(c3ccc(F)cc3)(c3ccc(F)cc3)[C@H](CO)N2)c1`, the Ki in [1] amounted to 3 nM. This compound came in with a logD in data set [2] of 3.4. For the same compound, in data set [3], the CLhep predicted was 11 mL/min/kg. Also, the concentration at 2 h worked out at 1100 nM in data set [4] and 57 nM in data set [6]. In addition, in [5], the Drug uptake was found to be 2.3 nmol/g. In addition, in data set [7], the Kp at 2 h is 2.1. In data set [8], the Ratio worked out at 0.025. The compound further registered an IC50 in data set [9] of 6100 nM.

On to `C[C@@H]1NC(c2cnsn2)=N[C@@]1(c1ccc(F)cc1)c1ccc(F)nc1`, for which the inhibitory constant (Ki) in data set [1] was 2 nM. In data set [2], this compound returned a logD of 3.1. Besides, the CLhep predicted in data set [3] is 58 mL/min/kg.

The compound `C[C@@H]1NC(c2cc(C#N)ccn2)=N[C@]1(c1ccc(F)cc1)c1ccc(F)nc1` yielded a logD in data set [2] of 2.9. For the same compound, the CLhep predicted in [3] was 56 mL/min/kg.

In the case of `C[C@@H]1NC(c2cccc(S(C)(=O)=O)c2)=N[C@@]1(c1ccc(F)cc1)c1ccc(F)nc1`, the Ki in data set [1] is 2.5 nM. In addition, the logD in data set [2] came out at 2.9. In [3], the CLhep predicted is 6 mL/min/kg. For the same compound, the IC50 in data set [9] is above 10000 nM.

Regarding `COc1ccc([C@]2(c3ccc(F)cc3)N=C(c3cc(C#N)ccn3)N[C@H]2C)cn1`, the Ki in [1] was 1.1 nM. In data set [2], this compound yielded a log distribution coefficient (logD) of 3.5. In addition, the CLhep predicted in data set [3] was 44 mL/min/kg.

Regarding `C[C@@H]1NC(c2cc(C#N)ccn2)=NC1(c1ccc(F)cc1)c1ccc(F)cc1`, in data set [1], the Ki worked out at 1 nM. This compound had a logD in data set [2] of 4.1. For the same compound, the CLhep predicted in data set [3] was 28 mL/min/kg.

Consider `N#Cc1ccnc(C2=NC(c3ccc(F)cc3)(c3ccc(F)cc3)CN2)c1`, for which, in data set [1], the Ki was found to be 2 nM. In addition, the pH-dependent lipophilicity (logD) in data set [2] came to 4. In addition, the CLhep predicted in data set [3] is 12 mL/min/kg. The Drug uptake in [5] is given as 6.4 nmol/g. Further, the Ratio in data set [8] is recorded as 0.004. Further, the half-inhibitory concentration (IC50) in data set [9] was 101 nM.

`C[C@@H]1NC(c2nccc(C#N)n2)=N[C@@]1(c1ccc(F)cc1)c1ccc(F)nc1`: the Ki in data set [1] was 3.6 nM. Further, the logD in data set [2] was determined as 2.2. For the same compound, the CLhep predicted in data set [3] was 30 mL/min/kg.
